Compounds with a hit are over-represented: about 2.3% of the library has one in this group of screens.
TRPC4 inh: blocks the mouse TRPC4 cation channel. Q9QUQ5. HEK293 TRPC4beta/mu-opioid, DAMGO-evoked Fluo4 calcium flux; hits give low values. B-score at 10 µM. 0.39% of 300,000 active;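 active means B-score over 3 SD under the library average, no early fluorescence shift, positive overall ratio signal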
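Material: HEK293 cells with stable TRPC4beta plus mu-opioid receptor expression; probe or stimulus: DAMGO in two steps, submaximal then maximal; technique: Fluo4 calcium fluorescence by kinetic imaging, 5 s 1 Hz baseline; measure: integrated fluorescence ratio relative to baseline, converted to per-well B score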
TRPC4 PAM: allosterically enhances the mouse TRPC4 cation channel; Q9QUQ5; HEK293 TRPC4beta/mu-opioid, DAMGO EC20, Fluo-4 Ca2+ flux; hits give high values; B-score at 10 µM; 0.42% of 310,000 active; AID 2227;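 active means B-score of calcium response area above 5 SD of library B-scores, with initial fluorescence ratio within 5 SD of library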;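 further: B-score of integrated fluorescence ratio over time as area under calcium response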
TRPC6 act: activates the mouse TRPC6 cation channel. Q61143. 0.13% of 310,000 active. AID 2550. HEK293-TRPC6 membrane potential dye fluorescence; hits give high values. B-score at 10 µM;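 active means B-score of the integrated fluorescence ratio above library mean plus 3 SD, and starting fluorescence ratio within library mean plus 5 SD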;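 further: higher score means more depolarization so channel activation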
Target sequence (Q61143 whole entry, looked up): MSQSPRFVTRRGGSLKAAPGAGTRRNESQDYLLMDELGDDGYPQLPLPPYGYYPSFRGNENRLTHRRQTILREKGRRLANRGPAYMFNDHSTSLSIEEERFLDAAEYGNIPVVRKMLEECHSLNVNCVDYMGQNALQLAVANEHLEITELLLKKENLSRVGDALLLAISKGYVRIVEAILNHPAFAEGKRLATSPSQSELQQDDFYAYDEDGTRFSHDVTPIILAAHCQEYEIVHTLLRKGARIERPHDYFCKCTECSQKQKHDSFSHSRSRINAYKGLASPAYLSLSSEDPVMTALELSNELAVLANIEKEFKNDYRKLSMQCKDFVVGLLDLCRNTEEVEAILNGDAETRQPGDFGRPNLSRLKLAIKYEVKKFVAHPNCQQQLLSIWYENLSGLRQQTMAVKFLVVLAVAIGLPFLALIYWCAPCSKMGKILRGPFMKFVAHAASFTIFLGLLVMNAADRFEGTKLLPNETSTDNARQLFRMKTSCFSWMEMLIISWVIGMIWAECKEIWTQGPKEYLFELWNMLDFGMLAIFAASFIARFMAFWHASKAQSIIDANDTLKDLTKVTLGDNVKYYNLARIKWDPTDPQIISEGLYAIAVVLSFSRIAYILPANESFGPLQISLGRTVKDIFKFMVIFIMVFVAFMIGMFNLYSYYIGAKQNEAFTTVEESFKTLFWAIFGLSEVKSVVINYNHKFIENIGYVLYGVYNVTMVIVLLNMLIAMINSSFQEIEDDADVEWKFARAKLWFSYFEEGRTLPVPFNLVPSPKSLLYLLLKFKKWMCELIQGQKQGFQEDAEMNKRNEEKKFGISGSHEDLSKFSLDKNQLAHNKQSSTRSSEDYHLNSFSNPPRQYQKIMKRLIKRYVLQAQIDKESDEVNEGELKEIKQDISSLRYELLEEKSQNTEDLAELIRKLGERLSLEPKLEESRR
TRPC6 inhibitor: blocks the mouse TRPC6 cation channel | HEK293-TRPC6, membrane potential dye, ACh-evoked depolarization; hits give low values | B-score at 10 µM | 1.1% of 310,000 active | AID 2553;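 active means B-score under library mean minus 3 SD, initial fluorescence not abnormally high, positive integrated signal ratio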;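 further: B-score derived from integrated fluorescence ratio over the kinetic read; more negative B-score means stronger inhibition of depolarization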
TRPC4 act: opens the mouse TRPC4 cation channel. Q9QUQ5. HEK293 TRPC4beta/mu-opioid, Fluo4 calcium fluorescence; hits give high values. B-score at 10 µM. 0.49% of 310,000 active. AID 2237;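 active means B-score above 5 SD of library B-scores, and initial fluorescence ratio not above library mean plus 5 SD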;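 further: positive B-score marks a calcium rise read as TRPC4 activation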
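System – HEK293 cells stably co-expressing mouse TRPC4beta and mu-opioid receptor · Signal – Fluo4 calcium-sensitive dye fluorescence, kinetic, 1 Hz baseline · Benchmarks – buffer (low) and maximal DAMGO (high) · Read-out – B score of integrated fluorescence ratio per well · Incubation – dye loading 45 min room temperature, 110 s kinetic read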
TRPC4 sel inh 2: second selectivity test of TRPC6 inhibitors: effect on mouse TRPC4; HEK293 TRPC4/MOR, membrane potential dye fluorescence; channel activated by saturating DAMGO dose; shares compounds with TRPC6 inhibitor; 42% of 920 active; inhibition, % at 10 µM;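 active means compounds whose fluorescence signal differed from control wells by over 3 SD, either direction, in both duplicate plates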
TRPC4 spec: mouse TRPC4 off-target activity of TRPC6 inhibitors; shares compounds with TRPC6 inhibitor; 61% of 920 active; activity change, negative = inhibition, % at 10 µM; HEK293 TRPC4/mu-opioid, membrane potential fluorescence;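 active means rise or fall in signal beyond 3 SD of buffer-only wells in both replicate plates, either sign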;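 further: integrated kinetic ratio of fluorescence range over baseline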
HEK293 MPD ctr 2-1: second counter-screen for TRPC6 inhibitors: parental HEK293 cells; shares compounds with TRPC6 inhibitor; parental HEK293 membrane potential dye fluorescence; maximal acetylcholine challenge after compound addition; signal change vs control, % at 10 µM; 31% of 920 active; AID 2779;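 active means membrane potential signal moving either way by over 3 SD of the maximum-effect control, in both duplicate plates, meaning non-specific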
HEK293 MPD ctr-1: counter-screen for TRPC6 inhibitors: effect in parental HEK293 cells; 60% of 920 active; shares compounds with TRPC6 inhibitor; membrane potential signal change, % at 10 µM; parental HEK293 membrane potential dye fluorescence;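 active means membrane potential signal shifting up or down by more than 3 SD of buffer-only wells, on both duplicate plates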
HEK293 MPD ctr-2: counter-screen for TRPC6 modulators: effect in parental HEK293 cells; shares compounds with TRPC6 inhibitor; membrane potential dye fluorescence; membrane potential signal change, % at 10 µM; 51% of 2,400 active;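 active means membrane potential signal moves up or down beyond 5 SD from buffer-only wells, on both duplicate plates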
HEK293 MPD ctr 2-2: second counter-screen for TRPC6 modulators: effect in parental HEK293 cells; membrane potential dye fluorescence; after compound, maximal acetylcholine stimulation; shares compounds with TRPC6 inhibitor; 14% of 2,400 active; inhibition, % at 10 µM;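 active means membrane potential signal drops by more than 5 SD from the mean control signal, in both duplicate plates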;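 further: plate controls were acetylcholine ECmax control wells for no effect and buffer only wells for full effect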
TRPC4/MOR mod: selectivity of TRPC6 modulators against mouse TRPC4; shares compounds with TRPC6 inhibitor; HEK293 TRPC4/mu-opioid, membrane potential fluorescence; percent change from control (negative = decrease, positive = increase), % at 10 µM; 69% of 2,400 active;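 active means membrane potential signal moved up or down beyond 5 SD of buffer control wells, in both duplicate plates, actives on both sides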;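 further: plate controls were assay buffer wells for no effect and DAMGO maximal-effect wells for full effect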
TRPC4 ctr inh 2: second check of whether TRPC6 modulators also affect mouse TRPC4 | 55% of 2,400 active | inhibition, % at 10 µM | HEK293 TRPC4/mu-opioid, membrane potential dye fluorescence; stimulated with maximal-effect DAMGO | shares compounds with TRPC6 inhibitor;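 active means drop in membrane potential signal beyond 5 SD of the control wells in both duplicate plates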;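 further: TRPC4 counter screen for TRPC6 hits run under conditions tuned for TRPC6 not TRPC4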
TRPC6 block conf: mouse TRPC6 inhibitor confirmation. shares compounds with TRPC6 inhibitor. HEK293-TRPC6, membrane potential dye, ACh-evoked depolarization. inhibition, % at 10 µM. 43% of 3,300 active. AID 488960;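 active means fluorescence ratio falls more than 5 SD below the full-stimulation control mean, in both duplicate runs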;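 further: integrated fluorescence ratio of peak minus minimum over baseline after agonist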
TRPC6 act conf: confirmation of mouse TRPC6 activators. shares compounds with TRPC6 inhibitor. HEK293-TRPC6 membrane potential dye fluorescence, FDSS. AID 488961. activation, % at 10 µM. 11% of 2,800 active;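 active means ratio signal rise beyond 5 SD above unstimulated control wells' mean, seen in both duplicate runs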;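 further: plate controls were buffer EC0 wells for no effect and acetylcholine ECmax response for full effect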
Active calls of the source: *; i = inactive; . = no result given.

SMILES | TRPC4 inh | TRPC4 PAM | TRPC6 act | TRPC6 inhibitor | TRPC4 act | HEK293 MPD ctr-2 | HEK293 MPD ctr 2-2 | TRPC4/MOR mod | TRPC4 ctr inh 2 | TRPC6 block conf | TRPC6 act conf | others
COc1ccc(NC(=O)CSc2nnc(C3CCCCC3)n2N)c(OC)c1 | i | i | i | -6.7* | i | i | i | i | i | i | i
N#Cc1ccc2nc3c(nc2c1)CCCC3 | i | i | i | i | i | . | . | . | . | . | .
COc1cc(/C=C2/C(=O)N(c3ccc(C(=O)O)cc3)N=C2C)cc(OC)c1O | i | i | i | i | i | . | . | . | . | . | .
COCC(C)NC(=O)c1ccc(CN2CCc3ccccc3C2)cc1 (stereo not drawn) | i | i | i | -6.9* | i | . | . | . | . | i | i | TRPC4 sel inh 2=i;TRPC4 spec=i;HEK293 MPD ctr 2-1=i;HEK293 MPD ctr-1=0.8%*
c1ccc(COc2ccccc2CNC2CCCC2)cc1 | i | i | i | -7.7* | i | 531%* | 130%* | 112%* | 90%* | 108%* | .
C=C(C)CNC(=O)c1ccc2nc(Cc3ccc(OC)cc3)oc2c1 | i | i | i | i | i | . | . | . | . | . | .
NCCCCCc1nnc(SCc2ccc(Cl)c(Cl)c2)o1 | i | i | i | -6.2* | i | i | i | i | 66%* | 60%* | i
O=C(NC(=S)Nc1cccc(O)c1)c1ccco1 | i | i | i | i | i | . | . | . | . | . | .
CCOC(=O)c1cnc2ccc(C)cc2c1Nc1ccc(N2CCOCC2)cc1 | i | i | i | -5.7* | i | -154%* | 68%* | -32%* | 44%* | 68%* | i
CCOc1ccccc1C(C(=O)NC1CCCC1)N(Cc1ccco1)C(=O)CNC(=O)c1ccco1 (stereo not drawn) | i | i | 14* | i | i | 350%* | 90%* | 78%* | i | . | 150%*
O=C(NCCOC(=O)c1c(F)cccc1Cl)c1c(F)cccc1Cl | i | i | i | i | i | . | . | . | . | . | .
Cc1[nH]n(-c2ccccc2)c(=O)c1N=Nc1c(O)cc(S(=O)(=O)N(C)C)c2ccccc12 | i | i | i | -8.9* | i | -135%* | 80%* | -34%* | 86%* | 81%* | i
CCN1CCN(c2nc3c(C)cccn3c(=O)c2/C=C(\C#N)S(=O)(=O)c2ccc(C)cc2)CC1 | i | i | i | -5.1* | i | -77%* | i | -22%* | 96%* | i | i
CCNc1nc(N2CCCCC2)nc(-n2nnc(C(=O)OCC)c2C)n1 | i | i | 12* | i | i | i | i | 112%* | 80%* | i | 68%*
COc1ccc(N2C(=O)CS/C2=N\C(=S)Nc2ccccc2)cc1 | i | i | i | i | i | . | . | . | . | . | .

Screening data deposited in PubChem by Johns Hopkins Ion Channel Center.
